TAAR1 agonist: agonists of human TAAR1; Q96RJ0; CHO RD-HGA16 TAAR1, Fluo-8 calcium fluorescence; vehicle wells 0%, saturating PEA agonist 100%; activation, % at 3 µM; 360,000 tested, 0.99% active;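 active = activation above the mean activation of all test compounds in the run plus 3 SD, cut at about 38% in these data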
Target sequence (Q96RJ0 whole entry, looked up): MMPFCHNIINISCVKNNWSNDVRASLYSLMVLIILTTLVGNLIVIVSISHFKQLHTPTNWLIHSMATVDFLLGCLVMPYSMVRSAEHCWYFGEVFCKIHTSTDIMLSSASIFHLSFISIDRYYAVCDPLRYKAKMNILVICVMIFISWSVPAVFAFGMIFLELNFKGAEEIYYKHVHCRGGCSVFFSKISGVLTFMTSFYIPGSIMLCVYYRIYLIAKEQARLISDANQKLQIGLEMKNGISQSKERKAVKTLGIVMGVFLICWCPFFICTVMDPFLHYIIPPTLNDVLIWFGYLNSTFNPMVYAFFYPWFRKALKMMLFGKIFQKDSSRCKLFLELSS
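Signal – calcium-sensitive Fluo-8 signal, excitation 470-495, emission 515-575 nm · System – RD-HGA16 (CHO) cells co-expressing Gα16 and hTAAR1 · Incubation – 17-24 h seeding, 75 min 37 °C dye, 30 min RT · Compound dosing – 3 µM single concentration · Repeats – no replicates (n 1)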
OX1R antag-1: human HCRTR1 antagonism; O43613; CHO/OX1R cells, Fluo-8 calcium fluorescence, orexin A; inhibition, % at 5 µM; 330,000 tested, 0.43% active; AID 434989;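 active = inhibition above its plate's threshold, mean inhibition of all tested compounds on the plate plus 3 SD, cut at about 37% in these data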
OX1R antag-2: blocks the human orexin 1 receptor | O43613 | OX1R-expressing cells, FRET antagonist read-out | inhibition, % at 6.6 µM | 330,000 tested, 1.8% active; in the data active = inhibition mostly above about 38%, no sharp cut-off; inactive = mostly below about 40%
CHO parental Ca: signal in parental CHO cells, OX1R antagonist counter-screen | 330,000 tested, 0.63% active | parental CHO-K1, ATP-induced calcium, Fluo-8 fluorescence | inhibition, % at 5.6 µM;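 active = inhibition above that plate's mean sample inhibition plus 3 SD, cut at about 26% in these data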
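Material: parental CHO cells / Compound: single nominal dose of 5.6 µM per compound / Signal: Fluo-8 fluorescence / Replicates: singlicate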
GalR3 antag: antagonists of human GalR3. O60755. HEK293 GalR3-CNG cAMP membrane potential fluorescence; galR3 body fused to GalR1 C-terminus. inhibition, % at 3 µM. 360,000 tested, 0.44% active. AID 651719;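 active = inhibition above the screen-wide average plus 3 SD, cut at about 13% in these data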;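 also: forskolin and galanin both at EC90 stimulate the cells; cAMP rise reported by CNG channel membrane potential dye signal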
Target sequence (O60755 1-299 limits assumed): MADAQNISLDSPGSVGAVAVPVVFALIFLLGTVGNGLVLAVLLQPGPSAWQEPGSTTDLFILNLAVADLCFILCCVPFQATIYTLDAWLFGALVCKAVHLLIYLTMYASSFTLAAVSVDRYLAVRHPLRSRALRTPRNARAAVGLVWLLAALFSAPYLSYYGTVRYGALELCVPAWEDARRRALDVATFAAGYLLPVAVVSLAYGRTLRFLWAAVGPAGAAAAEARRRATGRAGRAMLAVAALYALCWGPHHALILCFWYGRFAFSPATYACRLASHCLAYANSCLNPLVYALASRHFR
TAAR1 antagonist: human TAAR1 antagonism; Q96RJ0; 360,000 tested, 1.5% active; CHO RD-HGA16 TAAR1, Fluo-8 calcium fluorescence, antagonist; inhibition, % at 3 µM; AID 624466;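 active = inhibition above a per-plate cutoff, the mean inhibition of test compounds on that plate plus 3 SD, cut at about 49% in these data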
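Assay system: CHO-derived RD-HGA16 cells stably expressing human TAAR1 plus Gα16. Timing: 140 s kinetic read after compound, 140 s after agonist. Technique: kinetic Fluo-8 calcium fluorescence measurement. Measure: % inhibition of agonist calcium response.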
TAAR1 ag conf: confirmation of human TAAR1 agonists. shares compounds with TAAR1 agonist. CHO RD-HGA16 TAAR1, Fluo-8 calcium fluorescence; scaled: DMSO 0%, maximal phenethylamine 100%. activation, % at 3 µM. 2,400 tested, 82% active;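 active = activation above a cutoff set at the run's mean compound activation plus 3 SD, cut at about 39% in these data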
Ga16 nonsel ag: nonselective agonism, TAAR1 counter-screen. shares compounds with TAAR1 agonist. CHO-Ga16 parental, Fluo-8 calcium fluorescence; normalized to maximal ATP response, DMSO zero. activation, % at 3 µM. 2,400 tested, 50% active;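 active = activation above the run cutoff, the mean activation over all tested wells plus 3 SD, cut at about 12% in these data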
TAAR1 desens: TAAR1 response desensitization, agonist counter-screen; shares compounds with TAAR1 agonist; CHO RD-HGA16 hTAAR1, Fluo-8 calcium, beta-PEA response inhibition; inhibition, % at 3 µM; 2,400 tested, 46% active;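 active = inhibition above the run cutoff, the mean inhibition of all test compounds plus 3 SD, cut at about 49% in these data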;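 also: beta-PEA stimulus applied at its EC80; loss of beta-PEA calcium signal after compound pretreatment read as receptor desensitization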
Ga16 antag count: nonselective Ga16 antagonist in TAAR1 agonist counter-screen; shares compounds with TAAR1 agonist; CHO-Ga16 ATP-induced calcium, Fluo-8 fluorescence; inhibition, % at 3 µM; 2,400 tested, 39% active; AID 651952;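 active = inhibition above the plate's mean compound inhibition plus 3 SD, computed per plate, cut at about 22% in these data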
Each line names hits and unclear results; the compound was inactive in the other large screens (follow-up assays come after a bar, where shown). Compounds with a hit are over-represented: about 4.3% of the library has one in this group of screens.

O=c1c(Cl)c(Cl)cnn1Cc1nnc(-c2ccccc2Br)o1	TAAR1 agonist 122, TAAR1 antagonist 104 (no result: OX1R antag-1, OX1R antag-2, CHO parental Ca) | TAAR1 ag conf 141 | Ga16 nonsel ag 111 | TAAR1 desens 106 | Ga16 antag count 99
CC(=NCCc1ccccc1)C1=C(O)C(c2ccccc2)OC1=O (configuration not stated)	TAAR1 agonist 73 | TAAR1 ag conf 77 | Ga16 nonsel ag inactive | TAAR1 desens inactive | Ga16 antag count inactive
O=C(NCCCN1CCOCC1)c1cc(Cl)ccc1Cl	none
Fc1ccccc1C1CCN(Cc2nc(CC3CC3)no2)C1 (configuration not stated)	TAAR1 agonist 48 | TAAR1 ag conf 62 | Ga16 nonsel ag inactive | TAAR1 desens inactive | Ga16 antag count inactive
O=C(c1ccc([N+](=O)[O-])cc1)N1CCN(C(=O)C2CCCCC2)CC1	none
CCC(CC)NC(=O)CON=C1c2ccccc2-c2ccccc21	TAAR1 agonist 43, OX1R antag-2 51 | TAAR1 ag conf inactive | Ga16 nonsel ag inactive | TAAR1 desens inactive | Ga16 antag count inactive
CCN(C(=O)CC(C)C)c1nnc(Cn2nnc3ccccc32)s1	none
CCOC(=O)c1ccc(NC(=S)NCCc2ccccc2F)cc1	TAAR1 agonist 70.2 | TAAR1 ag conf 88.6 | Ga16 nonsel ag inactive | TAAR1 desens 86.0 | Ga16 antag count 33.4
O=C(c1ccccc1)c1ccc(OCC(O)CNCc2ccc(F)cc2)cc1 (configuration not stated)	TAAR1 agonist 48 (no result: OX1R antag-1, OX1R antag-2, CHO parental Ca) | TAAR1 ag conf 48 | Ga16 nonsel ag 19 | TAAR1 desens inactive | Ga16 antag count 24
CCOc1cccc(-c2c(C(=O)N/N=C/c3ccsc3)nnn2-c2nonc2N)c1	TAAR1 agonist 118 | TAAR1 ag conf 136 | Ga16 nonsel ag 93 | TAAR1 desens 67 | Ga16 antag count 27
O=C(O)C1C2CCC(C2)C1C(=O)NCCC1=CCCCC1 (configuration not stated)	TAAR1 agonist 80, TAAR1 antagonist 85 | TAAR1 ag conf 94 | Ga16 nonsel ag inactive | TAAR1 desens 77 | Ga16 antag count inactive
c1ccc(CCN=C2CCCc3c2[nH]c2ccccc32)cc1	TAAR1 agonist 95, TAAR1 antagonist 96 | TAAR1 ag conf 99 | Ga16 nonsel ag inactive | TAAR1 desens 101 | Ga16 antag count inactive
CCn1c2ccccc2c2cc(NC(C)=O)ccc21	none
CN(CCc1ccccc1)c1cc2c(c3c1ccn3C)C1CCC2C1 (configuration not stated)	TAAR1 agonist 82 (no result: OX1R antag-1, OX1R antag-2, CHO parental Ca) | TAAR1 ag conf 52 | Ga16 nonsel ag inactive | TAAR1 desens inactive | Ga16 antag count inactive
CC(OC(=O)Cn1[nH]c(=O)c2ccccc2c1=O)C(=O)Nc1cccc(Cl)c1 (configuration not stated)	none
O=C(NCc1ccccc1)[C@@H]1CCCN1C(=O)[C@H]1CCCN1C(=O)c1ccc(F)cc1	none (no result: OX1R antag-1, OX1R antag-2, CHO parental Ca)
CCNC(=O)N(C)c1c(CC)nc2ccc(C(=O)N3CCN(C(C)=O)CC3)cn12	none (no result: OX1R antag-1, OX1R antag-2, CHO parental Ca)
CCN(CC)S(=O)(=O)c1cccc(N=NC2=C(O)CCCC2=O)c1	none
COc1cc(/C=C2/C(=O)CNC2=O)ccc1O	none
O=C(Oc1ccc2ccc(=O)oc2c1)c1ccc([N+](=O)[O-])cc1	none
COc1cc(C(=O)NC(=S)Nc2nccs2)cc(OC)c1OC	none
O=C(CCCN1CCC(O)(c2cccc(C(F)(F)F)c2)CC1)c1ccc(F)cc1	none
CC(C)Cc1ccc(C(C)C(=O)Nc2cccnc2)cc1 (configuration not stated)	TAAR1 agonist 84, OX1R antag-1 90, CHO parental Ca 69, TAAR1 antagonist 63 | TAAR1 ag conf 126 | Ga16 nonsel ag 65 | TAAR1 desens 79 | Ga16 antag count 43
Cc1cc(/C=C(\C#N)C(=O)Nc2ccc(F)cc2)c(C)n1-c1ccc(N2CCOCC2)c([N+](=O)[O-])c1	TAAR1 agonist 69 | TAAR1 ag conf inactive | Ga16 nonsel ag inactive | TAAR1 desens inactive | Ga16 antag count 28
COc1ccccc1C(=O)NCC(=O)NCCc1ccc(Cl)cc1	none
CCN(c1ccccc1)S(=O)(=O)c1ccc(Oc2ccccc2)c(N)c1	none (no result: OX1R antag-1, OX1R antag-2, CHO parental Ca)
Cc1ccc(C(=O)NNC(=S)NC(=O)COc2ccccc2)cc1	TAAR1 agonist 142, TAAR1 antagonist 74 | TAAR1 ag conf 130 | Ga16 nonsel ag 111 | TAAR1 desens 89 | Ga16 antag count 68
CCOC(=O)c1oc2cccc(OC(C)=O)c2c1C	none
O=C(Cc1ccccc1F)Nc1cc(S(=O)(=O)N2CCOCC2)ccc1N1CCCC1	none
C=CCc1c(C)[nH]c(=O)[nH]c1=O	TAAR1 agonist 72 | TAAR1 ag conf inactive | Ga16 nonsel ag inactive | TAAR1 desens inactive | Ga16 antag count inactive
CC(C)C(=O)Nc1cccc(-c2csc(-c3ccccc3)n2)c1	none
CC(C)=C1C2CCC1C(C(=O)NCCc1ccccc1)C2C(=O)O (configuration not stated)	TAAR1 agonist 62, TAAR1 antagonist 88 | TAAR1 ag conf 80 | Ga16 nonsel ag inactive | TAAR1 desens 90 | Ga16 antag count inactive
Cc1nccc(-c2ccc3c(c2)OCO3)n1	none
COc1ccc(NC(=O)N(C)C[C@@H]2OCc3cn(nn3)CCCC(=O)N([C@H](C)CO)C[C@H]2C)cc1	none (no result: OX1R antag-1, OX1R antag-2, CHO parental Ca)
CCCCc1cc(=O)oc2cc(C)c(CN3CCCC3)c(O)c12	none

Bioassay records (PubChem BioAssay)
